Test results reported in PMC3838204 (Journal of the American Chemical Society, 2013).

Assay: Hydrolysis of peptide-thioester
Format: physicochemical
Outline: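 The Asp peptide-thioester (~2 mM) was incubated with Cys-peptide (~2.4 mM) in helium-purged buffer: 6 M Gu·HCl, 200 mM Na2HPO4, 10 mM TCEP·HCl, 20 mM MPAA, pH 7.0, RT, 18–24 h. Monitoring was by LC-MS and RP-HPLC (210 nm). Control omitted Cys-peptide and MPAA, at pH 6.8 for 19 h. The thioester was also examined after HF deprotection/cleavage.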

LYRAX-^αCOSR` [−Glu-α-thioester]
hydrolysis of the thioester, control (control in absence of the Cys-peptide and without added MPAA): no significant hydrolysis

LYRAD-^αCOSR`
hydrolysis of the peptide-thioester after HF deprotection and cleavage (after HF deprotection and cleavage): no hydrolysis
hydrolyzed product formed from the peptide-thioester (control in absence of the Cys-peptide and without added MPAA, 19 h, pH 6.8): about 30%
hydrolysis of the peptide-thioester during the ligation reaction (ligation conditions: 6 M guanidine hydrochloride, 200 mM Na2HPO4, 10 mM TCEP, 20 mM MPAA, pH 7.0, RT, 18–24 hours, LC-MS): nor was significant hydrolysis
